The text below walks through data of ChEMBL document CHEMBL4017535 (J Med Chem, 2017).

The term fraction unbound denotes the share of the substance not bound to proteins or other matrix. Lower therefore signals extensive binding. As usually defined, the Ki is a measure of affinity in units of concentration, obtained from inhibition or displacement. Usually bioavailability stands for the share of a dose that reaches the circulation, judged against a reference dose that is usually intravenous. High values mean much systemic uptake, low ones little systemic uptake. In general, EC50 refers to the concentration at which the effect is half-maximal.

Data set [1] relates to Mus musculus. Nature of the data set: Unbound AUC in mouse at 10 mg/kg, po. Type of data set: ADME, organism-based. Particulars: in vivo. A digest of the protocol: (§1)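 Mouse PK: 3 mg/kg IV and 10 mg/kg PO. Clearance is expressed unbound, Cl_p,u in L/hr/kg. AUC is unbound, in µM*hr. FaFg is computed as F/(1-Clp/Qh), with mouse liver blood flow Qh 5.2 L/hr/kg. Unbound plasma fraction was measured separately.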

A short description of data set [2]: Fraction unbound in rat plasma at 1 uM after 4 hrs by LC-MS/MS method. Type of data set: ADME, cell-free.
Data set [3] concerns Liver. Nature of the data set: Unbound intrinsic clearance in rat liver microsomes at 10 uM preincubated for 5 mins followed by NADPH addition measured after 60 mins by HPLC-UV-MS analysis. It counts as ADME, microsome. To be noted: 1 h.
Data set [4] concerns Rattus norvegicus. Nature of the data set: Unbound AUC in rat at 1 mg/kg, po. Particulars: in vivo.
Data set [5] relates to Mus musculus. Nature of the data set: Oral absorption in mouse at 10 mg/kg. Particulars: in vivo. It counts as ADME, organism-based. The method, boiled down: (§2)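 Oral absorption is expressed as FaFg, calculated as F/(1-Clp/Qh). Liver blood flow (Qh) was 5.2 L/hr/kg for mouse and 3.8 L/hr/kg for rat. Mouse dosing was 3 mg/kg IV and 10 mg/kg PO; rat dosing was 1 mg/kg IV and PO.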

Data set [6] deals with Liver. Nature of the data set: Unbound intrinsic clearance in human liver microsomes at 10 uM preincubated for 5 mins followed by NADPH addition measured after 60 mins by HPLC-UV-MS analysis. Type of data set: ADME, microsome. To be noted: 1 h. In general terms: Liver microsomes are a subcellular fraction often used to study metabolism.
In data set [7] the test system is Liver. Nature of the data set: Unbound intrinsic clearance in mouse liver microsomes. It counts as ADME, microsome. The method, boiled down: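 Liver microsome stability is expressed as unbound intrinsic clearance, Cl_int,u, in L/hr/kg. Dextromethorphan served as the in-house low-clearance reference control and verapamil as the high-clearance reference control.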

Data set [8] deals with T1, Bromodomain-containing protein 4 (Homo sapiens, UniProt O60885). Nature of the data set: Binding affinity to human N-terminal His6-tagged BRD4 BD1-BD2 (K57 to K550 residues) after 1 hr using alexa-647 conjugated probe by TR-FRET assay.
Data set [9] has as its system Rattus norvegicus. Nature of the data set: Plasma unbound clearance in rat at 1 mg/kg, iv. Type of data set: ADME, organism-based. To be noted: in vivo. The method, boiled down: (§3)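 In rats, 1 mg/kg was given by both IV and PO routes. IV clearance is unbound (Cl_p,u, L/hr/kg). FaFg is taken as F/(1-Clp/Qh), using rat Qh 3.8 L/hr/kg. Unbound plasma fraction was determined in rat plasma.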

Data set [10] in a line: Oral bioavailability in rat at 1 mg/kg. Type of data set: ADME, organism-based. To be noted: in vivo. A digest of the protocol:
as §3

Data set [11] relates to MX1. Nature of the data set: Antiproliferative activity against human MX1 cells after 72 hrs by Cell Titer Glo assay. Particulars: MX1, 72 h. It counts as functional, cell-based.
Data set [12] deals with Rattus norvegicus. Nature of the data set: Oral absorption in rat at 1 mg/kg. To be noted: in vivo. Type of data set: ADME, organism-based. The method, boiled down:
as §2

Data set [13] is described as follows: Permeability in MDCK cells. Type of data set: ADME, cell-based, Canis lupus familiaris. To be noted: dog, read-out: permeability.
The nature of data set [14]: Fraction unbound in mouse plasma at 1 uM after 4 hrs by LC-MS/MS method. Type of data set: ADME, cell-free.
The nature of data set [15]: Oral bioavailability in mouse at 10 mg/kg. Type of data set: ADME, organism-based. To be noted: in vivo. The method, boiled down: as §1
The target of data set [16] is T1, Bromodomain-containing protein 4. Nature of the data set: Inhibition of BRD4 in human H1299 cells assessed as decrease in HPV LCR-E2-EP400-mediated transcriptional repression after 24 hrs by Bright-Glo luciferase reporter gene assay. It counts as cell-based. Background: Reporter assays use an easily measured gene product as a stand-in for the process of interest.

The subject of data set [17] is Mus musculus. Nature of the data set: Plasma unbound clearance in mouse at 3 mg/kg, iv. Type of data set: ADME, organism-based. To be noted: in vivo. The method, boiled down: as §1
The nature of data set [18]: Toxicity in iv dosed NOD.SCID mouse xenografted with gamma-irradiated human Kasumi-1 cells administered as […] for every 7 days. It counts as organism-based. Particulars: in vivo. The method, boiled down: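 Kasumi-1 AML xenograft in mice; dosing intravenous once every 7 days at 8 mg/kg.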
(Xenograft models place foreign cells or tissue in a host animal.)

Data set [19] deals with Mus musculus. Nature of the data set: Toxicity in NOD.SCID mouse assessed as maximum mean body weight loss at 8 mg/kg, iv qd for every 7 days (reference value: 9%). Type of data set: organism-based. Particulars: in vivo, 168 h.

Bounds are passed on as bounds.

For `Cn1cc(-c2cc(NS(C)(=O)=O)ccc2Oc2ccc(F)cc2F)c2cc[nH]c2c1=O`, the fAUC in [1] is 1.3 µM·h; in data set [4], 0.19 µM·h. Besides, the fraction unbound at 4 h, 1 µM in data set [2] worked out at 0.036; in data set [14] it was 0.033. Also, the CL free in data set [3] is under 65 mL/min/kg; in [6], 155 mL/min/kg; in [7] it was 283 mL/min/kg. For the same molecule, the FaFg in data set [5] amounted to 0.7; in data set [12] it was 0.52. Moreover, the Ki in data set [8] worked out at 4.5 nM. In addition, the clearance in data set [9] was found to be 417 mL/min/kg; in data set [17], 167 mL/min/kg. The bioavailability is 40% in data set [10] and 65% in [15]. Further, the EC50 in data set [11] worked out at 29 nM; in data set [16] it was 21 nM. Further, the Papp in data set [13] is 17 ×10⁻⁶ cm/s.

Regarding `Cn1cc(-c2cc(NS(C)(=O)=O)ccc2Oc2ccccc2)c2cc[nH]c2c1=O`, the fAUC in data set [1] came out at 0.34 µM·h; in [4] it was 0.016 µM·h. In addition, the fraction unbound at 4 h, 1 µM stood at 0.034 in [2] and 0.039 in [14]. In addition, the results for the CL free in data set [3], in data set [6] and in data set [7] were 2000 mL/min/kg, 83.3 mL/min/kg and 300 mL/min/kg, respectively. The FaFg amounted to 0.77 in data set [5] and 0.32 in data set [12]. The Ki in [8] was determined as 2.4 nM. Moreover, the results for the clearance in data set [9] and in [17] were 1230 mL/min/kg and 650 mL/min/kg, respectively. Besides, the bioavailability came to 10% in data set [10] and 55% in [15]. Besides, the values for the EC50 in data set [11] and in data set [16] were 16 nM and 11 nM, respectively. Further, the Papp in data set [13] is 12 ×10⁻⁶ cm/s.

As to `Nc1ncn([C@@H]2O[C@H](CO)[C@@H](O)[C@H]2O)c(=O)n1` [AZACITIDINE], in data set [18], the MTD at 168 h was found to be 8 mg/kg. The Activity in data set [19] is 1%.

For `Cn1cc(-c2cc(NS(C)(=O)=O)ccc2OC2CCCCC2)c2cc[nH]c2c1=O`, the CL free in [3] is 1600 mL/min/kg; in [6] it was 450 mL/min/kg; in [7] it was 3670 mL/min/kg. The molecule further yielded an inhibition constant Ki in data set [8] of 3.7 nM. Moreover, the EC50 in data set [11] was found to be 14 nM; in data set [16], 18 nM. In data set [13], the Papp stood at 23 ×10⁻⁶ cm/s.
